Tests used:
[1] = biological target: T1, Monocarboxylate transporter 1 (Rattus norvegicus, UniProt P53987); test: Inhibition of MCT1 in rat brain endothelial 4 cells assessed as L-[14C]-Lactate Uptake after 15 mins by scintillation spectrometric analysis; assay type: cell-based
T1 sequence (P53987 whole entry): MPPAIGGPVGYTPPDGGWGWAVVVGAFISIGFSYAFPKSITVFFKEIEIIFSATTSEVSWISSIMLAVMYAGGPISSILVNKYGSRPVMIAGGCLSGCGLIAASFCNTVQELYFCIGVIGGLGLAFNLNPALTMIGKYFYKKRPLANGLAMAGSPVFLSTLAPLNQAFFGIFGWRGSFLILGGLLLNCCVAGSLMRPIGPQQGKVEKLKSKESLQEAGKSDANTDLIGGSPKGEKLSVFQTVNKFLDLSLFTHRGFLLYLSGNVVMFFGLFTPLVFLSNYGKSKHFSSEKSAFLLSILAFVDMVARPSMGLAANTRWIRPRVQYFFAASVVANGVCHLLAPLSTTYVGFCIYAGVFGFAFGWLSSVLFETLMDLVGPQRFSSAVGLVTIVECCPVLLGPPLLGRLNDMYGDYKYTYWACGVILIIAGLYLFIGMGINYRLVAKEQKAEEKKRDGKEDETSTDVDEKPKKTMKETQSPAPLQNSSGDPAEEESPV

[2] = Cytotoxicity against mouse GL261 cells expressing luc2 assessed as reduction in cell viability after 72 hrs by MTT assay; assay type: functional, cell-based; conditions: GL261, 72 h
In short: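 GL261-luc2 cells grown in DMEM, 10% FBS, 50 μg/mL geneticin, penicillin-streptomycin; 5 × 10^3 cells/well, 24 h at 37 °C, 5% CO2, then compound in replicate for 72 h.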

[3] = system: MDA-MB-231; test: Cytotoxicity against human MDA-MB-231 cells expressing luc2 assessed as reduction in cell viability after 72 hrs by MTT assay; assay type: functional, cell-based; conditions: MDA-MB-231, 72 h
In short: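 MDA-MB-231 cells grown in DMEM, 10% FBS, penicillin-streptomycin; 5 × 10^3 cells/well, 24 h at 37 °C, 5% CO2, then compound in replicate for 72 h.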

[4] = Permeability across apical side at pH 6.5 to basolateral side at pH 7.4 in human Caco2 cells assessed as compound recovery at 10 uM; assay type: ADME, cell-based; conditions: caco-2, pH 6.5, 10 µM
[5] = Permeability across basolateral side at pH 6.5 to apical side at pH 7.4 in human Caco2 cells assessed as compound recovery at 10 uM; assay type: ADME, cell-based; conditions: caco-2, pH 6.5, 10 µM
[6] = Efflux ratio of permeability from basolateral to apical side over apical to basolateral side in human Caco2 cells; assay type: ADME, cell-based; conditions: caco-2
[7] = system: Mus musculus; test: Toxicity in CD-1 mouse assessed as change in body weight at 20 mg/kg, ip qd; assay type: organism-based; conditions: in vivo
In short: (§1)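 Healthy CD-1 mice were dosed once daily, either 20 mg/kg ip or 100 mg/kg by oral gavage. Control mice received vehicle (10% DMSO in saline). Animals were monitored for mortality, body weight change and apparent side effects, compared with the vehicle group. The study was conducted by GenScript under an approved IACUC protocol.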

[8] = system: Mus musculus; test: Toxicity in CD-1 mouse assessed as change in body weight at 100 mg/kg, administered via oral gavage qd; assay type: organism-based; conditions: in vivo; in short: as §1
[9] = system: Mus musculus; test: Toxicity in CD-1 mouse assessed as visible toxic effects at 20 mg/kg, ip qd; assay type: organism-based; conditions: in vivo; in short: as §1
[10] = system: Mus musculus; test: Toxicity in CD-1 mouse assessed as visible toxic effects at 100 mg/kg, administered via oral gavage qd; assay type: organism-based; conditions: in vivo; in short: as §1
[11] = system: Mus musculus; test: Toxicity in CD-1 mouse assessed as mortality at 20 mg/kg, ip qd; assay type: organism-based; conditions: in vivo; in short: as §1
[12] = system: Mus musculus; test: Toxicity in CD-1 mouse assessed as mortality at 100 mg/kg, administered via oral gavage qd; assay type: organism-based; conditions: in vivo; in short: as §1
[13] = Antitumor activity against MCT1 expressing mouse GL261 cells coexpressing luc2 syngrafted in C57BL/6 mouse assessed as tumor growth inhibition at 20 mg/kg, ip qd; assay type: functional; conditions: C57BL/6, GL261, ip, read-out: TGI
In short: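 GL261-luc2 cells (5 × 10^6) in 1:1 matrigel-PBS injected into right flank of C57BL/6 mice (male and female); randomized, n = 6; dosing began at tumor volume 200 mm3; vehicle 10% DMSO in saline. Caliper measurement every 2–3 days, V = ab²/2. At study end tumors excised and weighed; % inhibition = [(C − T)/C] × 100 on mean tumor weights. Mann-Whitney test.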

[14] = system: MDA-MB-231; test: Antitumor activity against MCT4 expressing human MDA-MB-231 cells coexpressing luciferase xenografted in SCID mouse assessed as tumor growth inhibition at 20 mg/kg, ip qd measured on day 19; assay type: functional; conditions: MDA-MB-231, ip, 456 h, read-out: TGI
In short: (§2)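 Female SCID mice, right flank injected with 10 × 10^6 MDA-MB-231 cells in 1:1 matrigel-PBS; randomized, n = 6; dosing started at mean tumor volume ~100 mm3; vehicle 10% DMSO in saline. Study ended day 19; tumors excised and weighed; % inhibition = [(C − T)/C] × 100 from mean tumor weights versus vehicle. Mann-Whitney test.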

[15] = system: MDA-MB-231; test: Antitumor activity against MCT4 expressing human MDA-MB-231 cells coexpressing luciferase xenografted in SCID mouse assessed as tumor growth inhibition at 100 mg/kg, administered via oral gavage qd measured on day 19; assay type: functional; conditions: MDA-MB-231, po, 456 h, read-out: TGI; in short: as §2
[16] = system: MDA-MB-231; test: Antitumor activity against MCT4 expressing human MDA-MB-231 cells coexpressing luciferase xenografted in SCID mouse assessed as tumor growth inhibition at 0.5 mg/kg, ip for 5 days per week measured on day 19; assay type: functional; conditions: MDA-MB-231, ip, read-out: TGI; in short: as §2

SMILES | IC50 [1] | IC50 [2] | IC50 [3] | Drug recovery [4] | Drug recovery [5] | further results
O=C(O)c1cc2ccc(N3CCCC3)cc2oc1=O | 0.38 µM | > 250 µM | > 250 µM | – | – | –
CCCN(CCC)c1ccc2cc(C(=O)O)c(=O)oc2c1 | 0.45 µM | > 250 µM | > 250 µM | – | – | –
C#CCN(CC#C)c1ccc2cc(C(=O)O)c(=O)oc2c1 | 0.21 µM | > 250 µM | > 250 µM | – | – | –
C=CCN(CC=C)c1ccc2cc(C(=O)O)c(=O)oc2c1 | 0.17 µM | > 250 µM | > 250 µM | – | – | –
O=C(O)c1cc2ccc(N(Cc3ccccc3)Cc3ccccc3)cc2oc1=O | 0.09 µM | > 250 µM | 240 µM | 34% | 55% | Ratio [6]: 0.2; Activity [7]: Non-toxic; Activity [8]: Non-toxic; Activity [9]: Non-toxic; Activity [10]: Non-toxic; Activity [11]: Non-toxic; Activity [12]: Non-toxic; inhibition in vivo at 20 mg/kg [13]: 77%; inhibition in vivo at 20 mg/kg [14]: 10%; inhibition in vivo at 100 mg/kg [15]: 13%
COc1cc2c(c(OC)c1OC)-c1ccc(OC)c(=O)cc1[C@@H](NC(C)=O)CC2 [COLCHICINE] | – | – | – | 75% | – | –
COc1cccc2c1C(=O)c1c(O)c3c(c(O)c1C2=O)C[C@@](O)(C(=O)CO)C[C@@H]3O[C@H]1C[C@H](N)[C@H](O)[C@H](C)O1 [DOXORUBICIN] | – | – | – | – | – | inhibition in vivo at 0.5 mg/kg [16]: 50%
CC(CCc1ccccc1)NCC(O)c1ccc(O)c(C(N)=O)c1 (stereo not given) [LABETALOL] | – | – | – | 66% | 72% | –
CC(C)NCC(O)COc1cccc2ccccc12 (stereo not given) [PROPRANOLOL] | – | – | – | 67% | 80% | –
CNC(=C[N+](=O)[O-])NCCSCc1ccc(CN(C)C)o1 [RANITIDINE] | – | – | – | – | 85% | –
Cn1nnc2c(C(N)=O)ncn2c1=O [TEMOZOLOMIDE] | – | – | – | – | – | inhibition in vivo at 20 mg/kg [13]: 81%

Reference: ChEMBL document CHEMBL3813630, “Coumarin carboxylic acids as monocarboxylate transporter 1 inhibitors: In vitro and in vivo studies as potential anticancer agents” (Bioorg Med Chem Lett, 2016)
